Experimental data from ChEMBL document CHEMBL5120943, “Discovery of Novel Pyrazolopyrimidines as Potent, Selective, and Orally Bioavailable Inhibitors of ALK2” (ACS Med Chem Lett, 2022).
The source made the active and inactive calls. The calls are words filed in the database; no cut-off is given here.

Key:
[1] = target: T1, Activin receptor type-1 (Homo sapiens, UniProt Q04771); assay: Inhibition of human recombinant N-terminal GST tagged ALK2 (147 to end residues) expressed in baculovirus infected in Sf9 cells assessed as loss of peptide phosphorylation activity using peptide substrate in presence of ATP and measured after 3 hrs by HTRF assay
T1 sequence (Q04771 whole entry): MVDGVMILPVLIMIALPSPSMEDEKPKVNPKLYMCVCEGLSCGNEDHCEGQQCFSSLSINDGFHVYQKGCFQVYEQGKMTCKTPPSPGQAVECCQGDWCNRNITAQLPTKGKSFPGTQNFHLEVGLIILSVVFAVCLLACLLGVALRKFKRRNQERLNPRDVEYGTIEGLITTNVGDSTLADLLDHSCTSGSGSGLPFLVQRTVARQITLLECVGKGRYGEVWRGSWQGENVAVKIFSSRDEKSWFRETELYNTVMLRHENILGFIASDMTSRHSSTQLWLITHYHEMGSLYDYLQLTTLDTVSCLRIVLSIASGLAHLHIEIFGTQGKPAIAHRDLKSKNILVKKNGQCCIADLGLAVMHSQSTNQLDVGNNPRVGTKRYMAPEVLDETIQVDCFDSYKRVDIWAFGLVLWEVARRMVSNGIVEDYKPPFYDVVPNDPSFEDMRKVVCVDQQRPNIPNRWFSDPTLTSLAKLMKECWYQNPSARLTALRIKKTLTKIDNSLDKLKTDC
Summary of the method: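 HTRF activity assay measuring loss of ALK2 phosphorylation of a peptide substrate. IC50 values were determined.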

[2] = Metabolic stability in human liver microsomes assessed as intrinsic clearance at 1uM and measured upto 30 mins in presence of NADPH by LC/MS analysis; assay type: ADME, Microsome; settings: read-out: CLH (converted)
[3] = Protein binding in human plasma assessed as free fraction measured after 2 hrs by LC-MS/MS analysis; assay type: ADME, cell-free
[4] = Oral bioavailability in Sprague-Dawley rat at 3 mg/kg measured upto 24 hrs post dose by LC/MS/MS analysis; assay type: ADME, organism-based; settings: in vivo
[5] = AUC infinity in Sprague-Dawley rat at 3 mg/kg, po measured upto 24 hrs post dose by LC/MS/MS analysis; assay type: ADME, organism-based; set-up: time < 24 hrs, dose 3 mg/kg, route po; settings: in vivo
[6] = target: T2, Hepcidin (Homo sapiens, UniProt P81172); assay: Inhibition of Hepcidin in human Huh-7 cells assessed as inhibition of BMP-7 induced hepcidin production incubated for 16 to 24 hrs by ELISA method; assay type: cell-based
T2 sequence (P81172 whole entry): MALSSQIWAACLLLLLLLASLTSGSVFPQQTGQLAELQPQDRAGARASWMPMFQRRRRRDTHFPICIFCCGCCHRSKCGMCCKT
Summary of the method: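 Huh7 liver cells were stimulated with BMP7. Inhibition of secreted hepcidin was measured and an IC50 was derived.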

[7] = Volume of distribution at steady state in Sprague-Dawley rat at 3 mg/kg, po or 1 mg/kg, iv measured upto 24 hrs post dose by LC/MS/MS analysis; assay type: ADME, organism-based; settings: in vivo
[8] = Cmax in Sprague-Dawley rat at 3 mg/kg, po measured upto 24 hrs post dose by LC/MS/MS analysis; assay type: ADME, organism-based; set-up: dose 3 mg/kg, time < 24 hrs, route po; settings: in vivo
[9] = Half life in Sprague-Dawley rat at 3 mg/kg, po or 1 mg/kg, iv measured upto 24 hrs post dose by LC/MS/MS analysis; assay type: ADME, organism-based; settings: in vivo
[10] = Apparent permeability across apical to basolateral side in human Caco-2 cells at 50 uM incubated for 120 mins by LC/MS/MS analysis
[11] = target: T1, Activin receptor type-1; assay: Inhibition of ALK2 in human HeLa cells assessed as reduction in BMP-7 induced SMAD1 phosphorylation incubated for 1 hr followed BMP-7 stimulation for 30 mins by HTRF assay; assay type: cell-based
Summary of the method: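 HeLa cells were stimulated with BMP7. Inhibition of BMP7-induced SMAD1 phosphorylation was read by HTRF and an IC50 was derived.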

[12] = In vivo inhibition of ALK2 in C57BL/6 mouse assessed as reduction in hepcidin level in plasma at 10 mg/kg, po measured after 4 hrs post dose relative to control; assay type: functional
[13] = AUC (0 to 24 hrs) in C57BL/6 mouse plasma at 10 mg/kg, po; assay type: ADME, organism-based; set-up: time < 24 hr, dose 10 mg/kg, route po
Summary of the method: (§1)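 Female C57BL/6 mice were given a single oral dose of 10 mg/kg. Compound concentrations in liver and plasma were measured, and AUC was calculated over 0–24 h.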

[14] = target: Cytochrome P450 2C9 (Homo sapiens, UniProt P11712); assay: Inhibition of CYP2C9 (unknown origin); assay type: ADME
[15] = target: Cytochrome P450 3A4 (Homo sapiens, UniProt P08684); assay: Inhibition of CYP3A4 (unknown origin); assay type: ADME
[16] = tested on: Mus musculus; assay: In vivo inhibition of ALK2 in C57BL/6 mouse assessed as reduction in hepcidin level in plasma at 10 mg/kg, po measured after 24 hrs post dose; assay type: functional, organism-based
[17] = target: T3, Cytochrome P450 2C8 (Homo sapiens, UniProt P10632); assay: Inhibition of CYP2C8 (unknown origin); assay type: ADME
T3 sequence (P10632 whole entry): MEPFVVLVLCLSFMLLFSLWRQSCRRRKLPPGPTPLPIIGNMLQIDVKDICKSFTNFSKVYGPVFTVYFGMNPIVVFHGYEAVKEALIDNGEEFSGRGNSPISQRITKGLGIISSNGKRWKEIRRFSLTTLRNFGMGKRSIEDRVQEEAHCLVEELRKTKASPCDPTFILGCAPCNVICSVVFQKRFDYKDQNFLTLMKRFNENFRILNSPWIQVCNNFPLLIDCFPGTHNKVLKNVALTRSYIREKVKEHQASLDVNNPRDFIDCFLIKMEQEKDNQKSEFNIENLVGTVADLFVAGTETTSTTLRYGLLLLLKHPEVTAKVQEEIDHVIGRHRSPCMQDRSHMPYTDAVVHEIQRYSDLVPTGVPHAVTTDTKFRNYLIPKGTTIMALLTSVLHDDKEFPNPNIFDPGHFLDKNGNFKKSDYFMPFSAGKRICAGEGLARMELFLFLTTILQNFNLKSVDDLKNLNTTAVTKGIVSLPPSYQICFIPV

[18] = target: hERG (KCNH2) (Homo sapiens, UniProt Q12809); assay: Inhibition of human ERG at 1 uM by patch clamp assay relative to control; assay type: toxicity
Summary of the method: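 hERG activity was tested by patch clamp at 1 μM and expressed as percent inhibition.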

[19] = target: T4, Cytochrome P450 1A2 (Homo sapiens, UniProt P05177); assay: Inhibition of CYP1A2 (unknown origin); assay type: ADME
T4 sequence (P05177 whole entry): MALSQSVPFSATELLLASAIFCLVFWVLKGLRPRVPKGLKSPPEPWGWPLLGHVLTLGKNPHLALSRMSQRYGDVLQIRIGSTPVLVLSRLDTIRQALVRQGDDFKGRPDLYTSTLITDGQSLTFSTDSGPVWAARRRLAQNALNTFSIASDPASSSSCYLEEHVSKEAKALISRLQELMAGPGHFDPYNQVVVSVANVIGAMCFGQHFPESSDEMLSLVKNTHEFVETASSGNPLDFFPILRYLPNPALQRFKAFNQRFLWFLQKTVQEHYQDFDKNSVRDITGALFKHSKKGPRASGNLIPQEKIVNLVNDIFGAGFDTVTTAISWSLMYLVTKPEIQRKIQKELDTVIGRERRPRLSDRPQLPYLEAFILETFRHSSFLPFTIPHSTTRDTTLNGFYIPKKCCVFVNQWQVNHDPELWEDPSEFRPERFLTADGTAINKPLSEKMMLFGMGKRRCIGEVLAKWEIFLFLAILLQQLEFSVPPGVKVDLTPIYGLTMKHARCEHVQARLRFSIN

[20] = target: T5, Cytochrome P450 2B6 (Homo sapiens, UniProt P20813); assay: Inhibition of CYP2B6 (unknown origin); assay type: ADME
T5 sequence (P20813 whole entry): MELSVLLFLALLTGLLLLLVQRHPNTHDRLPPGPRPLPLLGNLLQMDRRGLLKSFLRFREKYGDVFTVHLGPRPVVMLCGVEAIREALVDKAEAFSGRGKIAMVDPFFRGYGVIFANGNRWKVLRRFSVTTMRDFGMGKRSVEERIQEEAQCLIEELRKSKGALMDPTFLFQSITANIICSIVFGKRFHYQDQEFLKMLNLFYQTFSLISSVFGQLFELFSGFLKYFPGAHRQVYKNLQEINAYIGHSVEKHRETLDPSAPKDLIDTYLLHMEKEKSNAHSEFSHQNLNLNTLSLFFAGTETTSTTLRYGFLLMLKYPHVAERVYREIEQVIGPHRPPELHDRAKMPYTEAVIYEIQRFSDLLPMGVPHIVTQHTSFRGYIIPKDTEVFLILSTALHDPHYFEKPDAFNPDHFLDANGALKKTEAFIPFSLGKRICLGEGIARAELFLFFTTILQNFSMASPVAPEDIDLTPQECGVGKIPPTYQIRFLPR

[21] = target: Cytochrome P450 2C19 (Homo sapiens, UniProt P33261); assay: Inhibition of CYP2C19 (unknown origin); assay type: ADME
[22] = target: Cytochrome P450 2D6 (Homo sapiens, UniProt P10635); assay: Inhibition of CYP2D6 (unknown origin); assay type: ADME
[23] = AUC (0 to 24 hrs) in C57BL/6 mouse liver at 10 mg/kg, po; assay type: ADME, organism-based; set-up: time < 24 hr, dose 10 mg/kg, route po; summary of the method: as §1

Cytochrome P450 3A4, sequence (P08684 whole entry): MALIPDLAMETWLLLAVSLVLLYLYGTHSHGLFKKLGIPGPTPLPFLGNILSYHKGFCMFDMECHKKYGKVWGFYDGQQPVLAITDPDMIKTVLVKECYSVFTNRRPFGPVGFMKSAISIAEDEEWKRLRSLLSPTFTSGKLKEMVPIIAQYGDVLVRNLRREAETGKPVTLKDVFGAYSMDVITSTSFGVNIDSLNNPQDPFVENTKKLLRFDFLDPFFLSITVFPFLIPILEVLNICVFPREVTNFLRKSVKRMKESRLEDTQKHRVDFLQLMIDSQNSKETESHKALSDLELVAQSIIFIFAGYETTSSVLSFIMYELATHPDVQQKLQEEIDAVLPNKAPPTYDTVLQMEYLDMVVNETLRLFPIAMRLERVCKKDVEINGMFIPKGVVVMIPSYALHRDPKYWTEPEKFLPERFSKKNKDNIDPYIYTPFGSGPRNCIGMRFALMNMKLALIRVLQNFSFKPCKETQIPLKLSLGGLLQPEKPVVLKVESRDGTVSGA
Cytochrome P450 2C9, sequence (P11712 whole entry): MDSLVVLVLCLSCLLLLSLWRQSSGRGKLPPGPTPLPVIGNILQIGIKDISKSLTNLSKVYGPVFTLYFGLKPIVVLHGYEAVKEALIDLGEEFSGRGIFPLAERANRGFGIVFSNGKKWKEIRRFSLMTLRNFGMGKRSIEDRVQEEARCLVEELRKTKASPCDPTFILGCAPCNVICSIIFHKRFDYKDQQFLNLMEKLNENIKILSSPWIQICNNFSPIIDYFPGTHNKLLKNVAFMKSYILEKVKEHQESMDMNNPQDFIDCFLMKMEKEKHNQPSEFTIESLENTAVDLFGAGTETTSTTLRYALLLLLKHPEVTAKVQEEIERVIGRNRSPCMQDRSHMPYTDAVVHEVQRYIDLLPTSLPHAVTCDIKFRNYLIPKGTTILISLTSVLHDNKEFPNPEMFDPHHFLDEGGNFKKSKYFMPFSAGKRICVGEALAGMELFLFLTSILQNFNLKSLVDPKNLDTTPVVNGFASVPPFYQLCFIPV
hERG (KCNH2), sequence (Q12809 whole entry): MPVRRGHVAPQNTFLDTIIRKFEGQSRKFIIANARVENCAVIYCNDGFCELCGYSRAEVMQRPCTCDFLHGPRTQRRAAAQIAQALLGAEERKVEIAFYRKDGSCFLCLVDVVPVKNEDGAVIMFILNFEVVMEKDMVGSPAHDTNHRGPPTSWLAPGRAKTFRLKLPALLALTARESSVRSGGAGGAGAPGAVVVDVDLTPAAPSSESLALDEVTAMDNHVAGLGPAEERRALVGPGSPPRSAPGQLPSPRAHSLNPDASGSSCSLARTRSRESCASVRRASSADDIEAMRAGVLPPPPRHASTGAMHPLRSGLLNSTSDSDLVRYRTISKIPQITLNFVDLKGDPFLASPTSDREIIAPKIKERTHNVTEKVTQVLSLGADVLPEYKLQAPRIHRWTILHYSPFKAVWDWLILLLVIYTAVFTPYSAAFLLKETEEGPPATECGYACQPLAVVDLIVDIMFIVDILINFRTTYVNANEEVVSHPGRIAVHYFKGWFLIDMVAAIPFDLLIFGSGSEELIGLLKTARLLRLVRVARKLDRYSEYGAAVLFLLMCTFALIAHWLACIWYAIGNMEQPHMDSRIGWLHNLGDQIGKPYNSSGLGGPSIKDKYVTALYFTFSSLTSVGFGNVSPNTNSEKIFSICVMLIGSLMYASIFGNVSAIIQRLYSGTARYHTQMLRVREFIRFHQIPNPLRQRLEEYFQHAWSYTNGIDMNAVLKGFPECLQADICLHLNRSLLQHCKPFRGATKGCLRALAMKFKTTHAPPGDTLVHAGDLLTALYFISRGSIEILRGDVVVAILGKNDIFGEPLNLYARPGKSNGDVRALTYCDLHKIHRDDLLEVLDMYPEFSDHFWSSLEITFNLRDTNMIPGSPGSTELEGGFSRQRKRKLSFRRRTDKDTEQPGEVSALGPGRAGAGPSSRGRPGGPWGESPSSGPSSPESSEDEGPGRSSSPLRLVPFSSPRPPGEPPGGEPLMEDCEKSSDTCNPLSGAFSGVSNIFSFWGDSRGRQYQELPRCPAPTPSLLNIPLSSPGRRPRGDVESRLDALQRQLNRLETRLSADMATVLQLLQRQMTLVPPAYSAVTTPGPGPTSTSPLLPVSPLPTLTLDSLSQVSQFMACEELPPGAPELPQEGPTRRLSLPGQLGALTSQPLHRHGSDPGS
Cytochrome P450 2C19, sequence (P33261 whole entry): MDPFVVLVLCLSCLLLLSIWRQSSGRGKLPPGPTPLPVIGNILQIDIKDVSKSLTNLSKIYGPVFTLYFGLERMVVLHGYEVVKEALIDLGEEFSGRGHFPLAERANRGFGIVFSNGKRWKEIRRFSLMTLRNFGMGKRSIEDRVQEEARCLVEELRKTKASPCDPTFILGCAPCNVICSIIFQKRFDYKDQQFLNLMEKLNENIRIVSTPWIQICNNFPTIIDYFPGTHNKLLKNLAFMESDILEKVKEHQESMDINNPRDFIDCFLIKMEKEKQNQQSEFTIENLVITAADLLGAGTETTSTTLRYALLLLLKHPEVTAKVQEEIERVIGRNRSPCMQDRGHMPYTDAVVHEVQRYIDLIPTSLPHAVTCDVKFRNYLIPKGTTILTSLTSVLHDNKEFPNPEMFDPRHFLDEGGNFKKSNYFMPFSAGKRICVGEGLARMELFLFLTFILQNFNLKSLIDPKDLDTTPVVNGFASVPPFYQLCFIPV
Cytochrome P450 2D6, sequence (P10635 whole entry): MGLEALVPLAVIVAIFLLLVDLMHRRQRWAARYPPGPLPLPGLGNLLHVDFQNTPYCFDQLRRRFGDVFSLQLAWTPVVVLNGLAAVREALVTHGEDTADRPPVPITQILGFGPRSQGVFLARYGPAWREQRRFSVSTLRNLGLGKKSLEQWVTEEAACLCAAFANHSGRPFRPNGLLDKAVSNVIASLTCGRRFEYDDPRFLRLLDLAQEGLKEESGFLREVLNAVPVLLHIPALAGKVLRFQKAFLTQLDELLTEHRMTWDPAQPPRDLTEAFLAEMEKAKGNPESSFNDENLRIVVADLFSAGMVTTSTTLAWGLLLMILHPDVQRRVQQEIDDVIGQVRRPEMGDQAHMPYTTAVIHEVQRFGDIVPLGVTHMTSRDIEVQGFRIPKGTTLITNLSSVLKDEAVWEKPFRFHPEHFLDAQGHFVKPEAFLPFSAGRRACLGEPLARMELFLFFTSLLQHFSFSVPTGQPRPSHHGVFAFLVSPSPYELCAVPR

C[C@@H]1CN(c2ccc(-c3n[nH]c4cnc(N5[C@H](C)CNC[C@@H]5C)nc34)cn2)CCN1
IC50 [1]: 793 nM

C[C@@H]1CN(c2ccc(-c3n[nH]c4cnc(N5[C@H](C)CN(C(=O)N6CCCC6)C[C@@H]5C)nc34)cn2)CCN1
CLint scaled at 1 µM [2]: 18.3 mL/min/kg | fraction unbound at 2 h [3]: 0.043 | bioavailability [4]: 46% | AUC(0-inf) [5]: 0.669 µM·h | IC50 [6]: 28 nM | Vdss [7]: 9.2 L/kg | Cmax [8]: 151 nM | half-life [9]: 228 min

COC(=O)N1C[C@@H](C)N(c2ncc3[nH]nc(-c4ccc(N5CCN[C@H](C)C5)nc4)c3n2)[C@@H](C)C1
IC50 [1]: 0.85 nM | Papp A→B at 2 h, 50 µM [10]: 0.6 ×10⁻⁶ cm/s | CLint scaled at 1 µM [2]: 15 mL/min/kg | fraction unbound at 2 h [3]: 0.099 | bioavailability [4]: 49% | AUC(0-inf) [5]: 0.441 µM·h | IC50 [6]: 7.3 nM | Vdss [7]: 21.9 L/kg | IC50 [11]: 27 nM | Cmax [8]: 75 nM | half-life [9]: 186 min

CCOC(=O)N1C[C@@H](C)N(c2ncc3[nH]nc(-c4ccc(N5CCN[C@H](C)C5)nc4)c3n2)[C@@H](C)C1
IC50 [1]: 4.9 nM | IC50 [11]: 212 nM

CC1CCCCN1c1ncc2[nH]nc(-c3ccc(N4CCN[C@H](C)C4)nc3)c2n1 (stereo not given in full)
IC50 [1]: 8.1 nM

COCC(=O)N1C[C@@H](C)N(c2ncc3[nH]nc(-c4ccc(N5CCN[C@H](C)C5)nc4)c3n2)[C@@H](C)C1
IC50 [1]: 7.3 nM | IC50 [11]: 346 nM

COC(=O)N1C[C@@H](C)N(c2ncc3[nH]nc(-c4ccc(N5CCN(C)CC5)cc4)c3n2)[C@@H](C)C1
IC50 [1]: 0.98 nM | inhibition in vivo at 10 mg/kg [12]: 80% | Papp A→B at 2 h, 50 µM [10]: 4.5 ×10⁻⁶ cm/s | CLint scaled at 1 µM [2]: 16.7 mL/min/kg | fraction unbound at 2 h [3]: 0.043 | AUC(0-t) at 24 h [13]: 26.2 µM·h | IC50 [14]: > 25 µM | bioavailability [4]: 85% | IC50 [15]: > 25 µM | inhibition [16]: Active | IC50 [17]: > 25 µM | inhibition at 1 µM [18]: < 1% | AUC(0-inf) [5]: 4.05 µM·h | IC50 [19]: > 25 µM | IC50 [6]: 34 nM | IC50 [20]: > 25 µM | Vdss [7]: 7.6 L/kg | IC50 [11]: 61 nM | IC50 [21]: > 25 µM | Cmax [8]: 434 nM | IC50 [22]: > 25 µM | half-life [9]: 342 min | AUC(0-t) at 24 h [23]: 376 µM·h

COC(=O)N1C[C@@H](C)N(c2ncc3[nH]nc(-c4ccc(N5CCN(C)CC5)c(F)c4)c3n2)[C@@H](C)C1
IC50 [1]: 1.3 nM | IC50 [11]: 119 nM
